{"source": "ChEMBL document CHEMBL3797089", "about": "“Morusin Induces TRAIL Sensitization by Regulating EGFR and DR5 in Human Glioblastoma Cells” (J Nat Prod, 2016)", "system": "U-87 MG", "experiment": "Induction of apoptosis in human U87MG cells assessed as increase in cleaved caspase 9 levels at 2.5 uM after 24 hrs by Western blot analysis in presence of TRAIL", "assay_type": "functional, cell-based", "settings": "U-87MG ATCC", "procedure,_shortened": "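U87MG and T98G given TRAIL 25 ng/mL plus morusin 2.5 μM together for 24 h; single-agent arms used TRAIL 50 ng/mL or morusin 5 μM. Lysates immunoblotted for cleaved caspase 3, 8, 9 and cleaved PARP, with β-actin as internal control.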", "note": "Calls of active or inactive are those of the source. The calls are words filed in the database; no cut-off is given here.", "data": [{"compound": "CC(C)=CCc1c(-c2ccc(O)cc2O)oc2c3c(cc(O)c2c1=O)OC(C)(C)C=C3", "note": "[MORUSIN]", "values": [{"measurement": "Activity", "value": "Active"}]}]}
